The target in assay [1] is Serine/threonine-protein kinase PAK 4 (Homo sapiens) (UniProt O96013). Briefly: Inhibition of human recombinant PAK4 at 40 nM in presence of ATP by radiometric assay relative to control.
Assay [2] deals with T1, Serine/threonine-protein kinase TBK1 (Homo sapiens) (UniProt Q9UHD2).
T1 sequence (whole entry): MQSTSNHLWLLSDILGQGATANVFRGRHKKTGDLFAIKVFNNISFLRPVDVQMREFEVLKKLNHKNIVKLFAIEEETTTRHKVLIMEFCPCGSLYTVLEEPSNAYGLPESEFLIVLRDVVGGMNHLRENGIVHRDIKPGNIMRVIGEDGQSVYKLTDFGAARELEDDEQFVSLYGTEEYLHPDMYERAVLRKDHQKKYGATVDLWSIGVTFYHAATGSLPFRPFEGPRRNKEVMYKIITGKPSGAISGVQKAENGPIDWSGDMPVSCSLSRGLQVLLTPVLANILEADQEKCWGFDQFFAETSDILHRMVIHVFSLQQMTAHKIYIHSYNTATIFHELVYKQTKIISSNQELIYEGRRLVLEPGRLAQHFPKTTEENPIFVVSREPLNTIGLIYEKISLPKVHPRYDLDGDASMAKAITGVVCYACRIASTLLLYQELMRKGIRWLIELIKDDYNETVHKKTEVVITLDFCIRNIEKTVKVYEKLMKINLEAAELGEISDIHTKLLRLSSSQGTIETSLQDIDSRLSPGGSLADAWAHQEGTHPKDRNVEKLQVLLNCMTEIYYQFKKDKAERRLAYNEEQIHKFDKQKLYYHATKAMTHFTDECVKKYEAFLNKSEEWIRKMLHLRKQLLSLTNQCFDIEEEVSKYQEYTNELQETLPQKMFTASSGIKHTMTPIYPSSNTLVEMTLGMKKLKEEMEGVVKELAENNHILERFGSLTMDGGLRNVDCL
Briefly: Inhibition of human recombinant TBK1 at 40 nM in presence of ATP by radiometric assay relative to control.

Assay [3] addresses T2, Tyrosine-protein kinase Mer (Homo sapiens) (UniProt Q12866).
T2 sequence (whole entry): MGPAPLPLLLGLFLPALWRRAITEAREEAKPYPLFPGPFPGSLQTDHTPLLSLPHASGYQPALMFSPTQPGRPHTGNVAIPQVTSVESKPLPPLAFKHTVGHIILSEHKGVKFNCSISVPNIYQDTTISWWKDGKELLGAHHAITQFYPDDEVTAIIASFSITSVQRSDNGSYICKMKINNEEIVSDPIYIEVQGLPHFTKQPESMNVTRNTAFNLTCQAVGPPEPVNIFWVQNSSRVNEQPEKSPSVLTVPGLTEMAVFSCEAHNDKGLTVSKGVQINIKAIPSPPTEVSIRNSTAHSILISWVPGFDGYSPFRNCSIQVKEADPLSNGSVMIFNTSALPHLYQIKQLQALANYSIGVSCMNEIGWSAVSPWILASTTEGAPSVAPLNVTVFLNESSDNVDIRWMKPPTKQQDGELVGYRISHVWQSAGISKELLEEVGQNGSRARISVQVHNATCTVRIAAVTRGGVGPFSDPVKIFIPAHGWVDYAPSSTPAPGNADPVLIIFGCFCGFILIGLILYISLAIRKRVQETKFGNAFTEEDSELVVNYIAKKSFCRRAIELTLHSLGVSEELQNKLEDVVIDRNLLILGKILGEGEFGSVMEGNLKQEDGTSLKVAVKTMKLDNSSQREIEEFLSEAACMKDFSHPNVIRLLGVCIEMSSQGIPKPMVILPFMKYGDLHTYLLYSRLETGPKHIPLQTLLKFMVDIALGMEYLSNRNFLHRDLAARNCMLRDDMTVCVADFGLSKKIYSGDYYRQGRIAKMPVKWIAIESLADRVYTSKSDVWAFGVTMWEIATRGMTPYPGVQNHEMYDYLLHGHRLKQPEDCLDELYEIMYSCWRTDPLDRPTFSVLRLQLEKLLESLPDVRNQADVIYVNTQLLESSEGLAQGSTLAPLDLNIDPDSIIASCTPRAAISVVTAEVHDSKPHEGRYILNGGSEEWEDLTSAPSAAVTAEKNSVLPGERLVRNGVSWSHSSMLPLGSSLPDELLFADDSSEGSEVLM
The assay can be described thus: Inhibition of human recombinant MER at 40 nM related to control ULK1.

The target of assay [4] is Casein kinase II subunit alpha (Homo sapiens) (UniProt P68400). Briefly: Inhibition of human recombinant CK2a1 at 40 nM in presence of ATP by radiometric assay relative to control.
For assay [5], the target named is T3, Testis-specific serine/threonine-protein kinase 3 (Homo sapiens) (UniProt Q96PN8).
T3 sequence (whole entry): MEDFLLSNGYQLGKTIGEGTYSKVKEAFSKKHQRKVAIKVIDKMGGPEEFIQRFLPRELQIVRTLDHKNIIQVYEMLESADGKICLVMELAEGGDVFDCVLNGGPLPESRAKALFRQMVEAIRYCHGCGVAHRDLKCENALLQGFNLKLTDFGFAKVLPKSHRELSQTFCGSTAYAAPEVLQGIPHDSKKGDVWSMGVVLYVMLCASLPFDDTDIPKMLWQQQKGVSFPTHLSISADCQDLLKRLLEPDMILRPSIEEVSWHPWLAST
Briefly: Inhibition of human recombinant TSSK3 at 40 nM related to control ULK1.

For another assay, the species on record is Homo sapiens. The assay can be described thus: Inhibition of human recombinant CK1d at 500 nM in presence of ATP by radiometric assay relative to control.
The target in assay [6] is Serine/threonine-protein kinase B-raf (Homo sapiens) (UniProt P15056). The assay can be described thus: Inhibition of human recombinant BRAF at 500 nM in presence of ATP by radiometric assay relative to control. The method in brief: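 Part of a radiometric in vitro activity panel of 327 recombinant human kinases. Each kinase was tested in duplicate at one inhibitor concentration. Activity remaining was expressed as a percentage of the vehicle control, and percent inhibition was taken as 100 minus that value.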

Assay [7] deals with Cyclin-dependent kinase 5 (Homo sapiens) (UniProt Q00535). Briefly: Inhibition of human recombinant CDK5 at 500 nM related to control ULK1.
Assay [8] concerns the target RAC-gamma serine/threonine-protein kinase (Homo sapiens) (UniProt Q9Y243). The assay can be described thus: Inhibition of human recombinant AKT3 at 15 nM related to control ULK1.
Assay [9] concerns the target Serine/threonine-protein kinase pim-1 (Homo sapiens) (UniProt P11309). The assay can be described thus: Inhibition of human recombinant PIM1 at 15 nM related to control ULK1.
Assay [10] addresses Death-associated protein kinase 2 (Homo sapiens) (UniProt Q9UIK4). The assay can be described thus: Inhibition of human recombinant DAPK2 at 15 nM related to control ULK1.
Assay [11] addresses Dual specificity protein kinase CLK1 (Homo sapiens) (UniProt P49759). Briefly: Inhibition of human recombinant CLK1 at 15 nM related to control ULK1.
The target of assay [12] is Fibroblast growth factor receptor 1 (Homo sapiens) (UniProt P11362). Briefly: Inhibition of human recombinant FGFR1 at 15 nM in presence of ATP by radiometric assay relative to control.
In assay [13] the target is STE20-like serine/threonine-protein kinase (Homo sapiens) (UniProt Q9H2G2). The assay can be described thus: Inhibition of human recombinant SLK at 15 nM related to control ULK1.
Sequence of STE20-like serine/threonine-protein kinase (Homo sapiens) (Q9H2G2 whole entry, looked up): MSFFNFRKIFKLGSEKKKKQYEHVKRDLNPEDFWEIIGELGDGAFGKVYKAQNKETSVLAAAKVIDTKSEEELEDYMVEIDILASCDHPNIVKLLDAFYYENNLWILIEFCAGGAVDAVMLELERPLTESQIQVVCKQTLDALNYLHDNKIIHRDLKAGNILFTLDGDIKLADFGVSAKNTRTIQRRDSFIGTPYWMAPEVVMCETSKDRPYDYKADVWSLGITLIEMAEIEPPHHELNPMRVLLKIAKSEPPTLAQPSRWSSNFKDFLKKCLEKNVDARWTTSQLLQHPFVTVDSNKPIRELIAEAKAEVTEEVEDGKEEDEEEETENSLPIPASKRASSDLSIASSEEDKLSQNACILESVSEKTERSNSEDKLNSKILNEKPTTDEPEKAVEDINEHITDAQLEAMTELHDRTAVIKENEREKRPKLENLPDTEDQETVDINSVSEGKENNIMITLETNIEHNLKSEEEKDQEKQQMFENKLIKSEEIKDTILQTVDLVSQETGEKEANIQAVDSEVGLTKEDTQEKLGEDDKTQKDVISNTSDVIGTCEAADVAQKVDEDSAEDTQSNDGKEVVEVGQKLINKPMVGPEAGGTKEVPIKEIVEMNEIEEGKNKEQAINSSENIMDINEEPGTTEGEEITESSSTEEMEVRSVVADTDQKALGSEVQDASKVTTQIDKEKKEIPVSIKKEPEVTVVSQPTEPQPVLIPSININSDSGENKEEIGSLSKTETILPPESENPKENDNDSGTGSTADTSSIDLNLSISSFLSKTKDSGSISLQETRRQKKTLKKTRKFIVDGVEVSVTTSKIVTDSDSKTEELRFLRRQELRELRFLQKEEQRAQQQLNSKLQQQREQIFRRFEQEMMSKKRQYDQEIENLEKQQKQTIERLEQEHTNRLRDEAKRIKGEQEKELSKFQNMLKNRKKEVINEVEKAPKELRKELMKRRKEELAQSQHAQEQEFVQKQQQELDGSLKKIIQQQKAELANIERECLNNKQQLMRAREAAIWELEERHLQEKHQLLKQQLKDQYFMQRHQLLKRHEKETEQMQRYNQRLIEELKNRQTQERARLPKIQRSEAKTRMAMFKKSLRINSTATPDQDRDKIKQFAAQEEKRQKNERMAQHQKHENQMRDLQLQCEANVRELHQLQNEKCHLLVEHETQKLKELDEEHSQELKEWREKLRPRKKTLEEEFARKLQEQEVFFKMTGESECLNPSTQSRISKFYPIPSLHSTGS

Sequence of Fibroblast growth factor receptor 1 (Homo sapiens) (P11362 22-822 limits assumed): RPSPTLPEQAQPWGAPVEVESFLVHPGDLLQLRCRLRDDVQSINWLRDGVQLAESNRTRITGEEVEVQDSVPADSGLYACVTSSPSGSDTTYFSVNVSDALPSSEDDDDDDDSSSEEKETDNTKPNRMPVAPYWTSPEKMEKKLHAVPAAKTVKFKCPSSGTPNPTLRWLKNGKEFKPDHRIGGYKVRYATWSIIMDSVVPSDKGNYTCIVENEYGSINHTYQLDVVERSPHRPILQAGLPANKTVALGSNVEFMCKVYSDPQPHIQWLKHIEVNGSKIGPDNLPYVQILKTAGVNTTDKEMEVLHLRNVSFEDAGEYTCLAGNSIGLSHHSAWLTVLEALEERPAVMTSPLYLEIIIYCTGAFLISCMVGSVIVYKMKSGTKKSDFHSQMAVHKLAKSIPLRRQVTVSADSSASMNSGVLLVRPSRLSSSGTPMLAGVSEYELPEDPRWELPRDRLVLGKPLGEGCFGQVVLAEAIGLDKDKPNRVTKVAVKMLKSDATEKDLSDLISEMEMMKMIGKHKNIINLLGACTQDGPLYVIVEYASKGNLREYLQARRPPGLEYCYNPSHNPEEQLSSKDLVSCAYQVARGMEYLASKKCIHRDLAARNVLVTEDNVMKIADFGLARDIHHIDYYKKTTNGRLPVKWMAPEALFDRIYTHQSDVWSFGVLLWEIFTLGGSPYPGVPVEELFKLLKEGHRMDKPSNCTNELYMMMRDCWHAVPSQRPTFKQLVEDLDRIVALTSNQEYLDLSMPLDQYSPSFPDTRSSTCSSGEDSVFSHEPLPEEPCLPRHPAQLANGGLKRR
Sequence of Casein kinase II subunit alpha (Homo sapiens) (P68400 whole entry, looked up): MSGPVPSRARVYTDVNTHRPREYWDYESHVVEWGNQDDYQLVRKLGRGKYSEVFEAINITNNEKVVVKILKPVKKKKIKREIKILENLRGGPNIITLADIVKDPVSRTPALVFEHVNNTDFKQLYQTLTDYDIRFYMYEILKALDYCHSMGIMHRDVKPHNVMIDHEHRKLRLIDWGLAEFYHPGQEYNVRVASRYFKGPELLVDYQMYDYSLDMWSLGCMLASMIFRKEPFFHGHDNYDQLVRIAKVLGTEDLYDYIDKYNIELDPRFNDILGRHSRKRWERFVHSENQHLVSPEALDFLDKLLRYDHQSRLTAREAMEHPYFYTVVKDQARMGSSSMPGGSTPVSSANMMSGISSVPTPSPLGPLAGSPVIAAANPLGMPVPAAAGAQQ
Sequence of Serine/threonine-protein kinase pim-1 (Homo sapiens) (P11309 whole entry, looked up): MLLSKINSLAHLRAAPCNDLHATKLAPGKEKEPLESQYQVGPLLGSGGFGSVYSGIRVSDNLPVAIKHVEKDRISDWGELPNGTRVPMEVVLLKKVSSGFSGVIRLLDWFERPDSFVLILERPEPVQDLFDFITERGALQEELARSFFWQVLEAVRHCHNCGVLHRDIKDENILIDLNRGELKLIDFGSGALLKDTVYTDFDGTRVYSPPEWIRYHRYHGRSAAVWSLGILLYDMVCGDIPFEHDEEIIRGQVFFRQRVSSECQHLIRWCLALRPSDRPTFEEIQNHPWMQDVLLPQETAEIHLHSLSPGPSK
Sequence of Dual specificity protein kinase CLK1 (Homo sapiens) (P49759 whole entry, looked up): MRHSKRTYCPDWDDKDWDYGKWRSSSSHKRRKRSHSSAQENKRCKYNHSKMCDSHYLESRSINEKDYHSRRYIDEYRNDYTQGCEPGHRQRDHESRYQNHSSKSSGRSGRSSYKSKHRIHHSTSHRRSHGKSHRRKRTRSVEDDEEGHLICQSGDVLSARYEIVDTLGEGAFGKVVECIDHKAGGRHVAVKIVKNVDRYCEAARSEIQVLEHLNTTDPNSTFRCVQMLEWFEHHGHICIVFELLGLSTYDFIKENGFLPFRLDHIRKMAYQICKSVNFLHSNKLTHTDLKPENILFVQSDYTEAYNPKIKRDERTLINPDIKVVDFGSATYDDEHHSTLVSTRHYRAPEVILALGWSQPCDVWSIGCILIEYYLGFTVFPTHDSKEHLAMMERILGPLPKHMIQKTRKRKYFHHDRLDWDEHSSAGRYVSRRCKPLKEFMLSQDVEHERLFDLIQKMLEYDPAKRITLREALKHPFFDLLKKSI
Sequence of Serine/threonine-protein kinase PAK 4 (Homo sapiens) (O96013 whole entry, looked up): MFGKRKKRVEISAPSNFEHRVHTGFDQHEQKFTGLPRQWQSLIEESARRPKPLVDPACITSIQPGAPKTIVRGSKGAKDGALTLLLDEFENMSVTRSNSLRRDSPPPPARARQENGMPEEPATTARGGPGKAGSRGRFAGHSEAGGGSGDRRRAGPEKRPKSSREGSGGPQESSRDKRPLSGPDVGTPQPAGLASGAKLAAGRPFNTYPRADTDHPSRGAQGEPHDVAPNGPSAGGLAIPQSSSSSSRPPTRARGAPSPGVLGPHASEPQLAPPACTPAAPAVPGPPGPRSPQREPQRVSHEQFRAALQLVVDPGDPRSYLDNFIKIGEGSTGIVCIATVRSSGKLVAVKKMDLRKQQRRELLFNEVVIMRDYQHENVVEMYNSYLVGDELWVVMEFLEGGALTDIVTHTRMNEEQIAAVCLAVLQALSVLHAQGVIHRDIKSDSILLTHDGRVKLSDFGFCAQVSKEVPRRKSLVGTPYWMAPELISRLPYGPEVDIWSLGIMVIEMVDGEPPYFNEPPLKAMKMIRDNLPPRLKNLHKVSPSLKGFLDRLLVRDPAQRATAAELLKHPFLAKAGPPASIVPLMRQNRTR
Sequence of Cyclin-dependent kinase 5 (Homo sapiens) (Q00535 whole entry, looked up): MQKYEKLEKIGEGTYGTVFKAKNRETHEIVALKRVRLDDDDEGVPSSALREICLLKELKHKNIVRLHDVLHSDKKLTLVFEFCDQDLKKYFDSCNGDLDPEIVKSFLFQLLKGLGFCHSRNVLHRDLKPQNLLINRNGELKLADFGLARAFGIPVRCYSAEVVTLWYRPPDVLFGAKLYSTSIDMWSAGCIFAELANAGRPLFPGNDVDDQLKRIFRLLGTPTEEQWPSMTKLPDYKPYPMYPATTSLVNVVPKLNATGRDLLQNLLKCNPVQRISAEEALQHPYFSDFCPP
Sequence of Death-associated protein kinase 2 (Homo sapiens) (Q9UIK4 whole entry, looked up): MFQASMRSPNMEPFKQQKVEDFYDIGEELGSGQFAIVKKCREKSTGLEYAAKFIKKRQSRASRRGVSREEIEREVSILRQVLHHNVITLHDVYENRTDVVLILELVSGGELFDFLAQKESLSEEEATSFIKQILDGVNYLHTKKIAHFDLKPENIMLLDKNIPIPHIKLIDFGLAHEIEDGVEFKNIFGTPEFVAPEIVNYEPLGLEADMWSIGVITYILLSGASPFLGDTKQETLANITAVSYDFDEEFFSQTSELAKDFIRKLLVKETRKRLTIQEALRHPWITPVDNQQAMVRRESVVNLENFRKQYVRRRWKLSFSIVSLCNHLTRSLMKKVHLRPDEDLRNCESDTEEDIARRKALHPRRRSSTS
Sequence of RAC-gamma serine/threonine-protein kinase (Homo sapiens) (Q9Y243 whole entry): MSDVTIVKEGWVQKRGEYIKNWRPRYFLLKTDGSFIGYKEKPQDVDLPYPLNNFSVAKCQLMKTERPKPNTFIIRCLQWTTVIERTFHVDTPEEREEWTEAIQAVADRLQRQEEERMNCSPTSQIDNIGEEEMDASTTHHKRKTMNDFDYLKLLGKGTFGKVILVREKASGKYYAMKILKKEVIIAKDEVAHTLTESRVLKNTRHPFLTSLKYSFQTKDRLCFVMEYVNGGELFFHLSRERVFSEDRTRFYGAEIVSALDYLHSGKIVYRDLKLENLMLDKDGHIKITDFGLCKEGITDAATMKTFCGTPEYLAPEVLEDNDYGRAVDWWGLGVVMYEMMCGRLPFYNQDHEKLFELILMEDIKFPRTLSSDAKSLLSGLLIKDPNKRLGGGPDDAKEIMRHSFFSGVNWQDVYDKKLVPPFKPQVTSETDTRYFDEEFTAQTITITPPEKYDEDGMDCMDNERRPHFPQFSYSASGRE

Regarding `O=C(N[C@@H](C1CC1)C(F)(F)F)c1cc(-c2cnn3cc(-c4ccc(F)cc4)cnc23)cs1`, the inhibition – broadly, the relative decrease from the control value, in per cent – in assay [1] came to 8%; in [2], 26%; in assay [4], 7%. Moreover, the fold change (FC) in assay [3] worked out at 0.01; in assay [5], 0.
As for `CNC(=O)c1ccccc1Oc1nc(Nc2cc(OC)c(OC)c(OC)c2)ncc1Br`, the inhibition in the assay listed under Homo sapiens came out at 10%; in assay [6], 8%. Moreover, the fold change (FC) in [7] was 0.77.
Regarding `CC(C)[C@H](NC(=O)c1cc(-c2cnn3cc(-c4ccc(OCCN5CCCCC5)cc4)cnc23)cs1)C(F)(F)F`, the fold change (FC) in assay [8] was 0.09; in [9], 0.16; in [10] it was 0.07; in [11], 0.95; in assay [13] it was 0.25. The inhibition in assay [12] came out at 0%.
